Assay results reported in ChEMBL document CHEMBL2146441, “2,6-Disubstituted imidazo[2,1-b][1,3,4]thiadiazoles: search for anticancer agents” (2012).

Experiments:
Type in all cases: functional
SK-OV-3 [1] = experiment: Cytotoxicity against human SKOV3 cells assessed as cell growth at 10^-4 M after 48 hrs by SRB assay; settings: SK-OV-3, 48 h, read-out: Activity
NCI-H322M = experiment: Cytotoxicity against human NCI-H322M cells assessed as cell growth at 10^-4 M after 48 hrs by SRB assay; settings: read-out: Activity
OVCAR-5 [2] = experiment: Cytotoxicity against human OVCAR5 cells assessed as cell growth at 10^-8 M after 48 hrs by SRB assay; settings: OVCAR-5, 48 h, read-out: Activity
HOP-92 = experiment: Cytotoxicity against human HOP92 cells assessed as cell growth at 10^-4 M after 48 hrs by SRB assay; settings: HOP-92, 48 h, read-out: Activity
Outline: (§1)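 NCI-60 five-dose screen. Cells were grown in RPMI 1640 with 5% FBS and seeded at 5000–40,000 cells/well according to doubling time. They were pre-incubated 24 h at 37 °C in 5% CO₂, and time-zero (Tz) plates were TCA-fixed at drug addition. Five 10-fold dilutions of DMSO stock were applied for 48 h. Read-out was SRB staining, 515 nm absorbance, with percent growth calculated versus Tz and untreated control.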

HT-29 [3] = experiment: Cytotoxicity against human HT-29 cells assessed as cell growth at 10^-4 M after 48 hrs by SRB assay; settings: HT-29, 48 h, read-out: Activity; outline: as §1
SK-OV-3 [4] = experiment: Cytotoxicity against human SKOV3 cells assessed as cell growth at 10^-6 M after 48 hrs by SRB assay; settings: SK-OV-3, 48 h, read-out: Activity
[5] = Cytotoxicity against human NCI-ADR-RES cells assessed as cell growth at 10^-7 M after 48 hrs by SRB assay; settings: read-out: Activity
SR = experiment: Growth inhibition of human SR cells after 48 hrs by SRB assay
M14 = experiment: Cytotoxicity against human M14 cells assessed as cell growth at 10^-4 M after 48 hrs by SRB assay; settings: M14, 48 h, read-out: Activity
[6] = Cytotoxicity against human Hs 578T cells assessed as cell growth at 10^-8 M after 48 hrs by SRB assay; settings: read-out: Activity; outline: as §1
MCF7 = experiment: Cytotoxicity against human MCF7 cells assessed as cell growth at 10^-4 M after 48 hrs by SRB assay; settings: MCF7, 48 h, read-out: Activity
HOP-62 = experiment: Cytotoxicity against human HOP62 cells assessed as cell growth at 10^-8 M after 48 hrs by SRB assay; settings: HOP-62, 48 h, read-out: Activity; outline: as §1
KM12 [7] = experiment: Cytotoxicity against human KM12 cells assessed as cell growth at 10^-4 M after 48 hrs by SRB assay; settings: KM12, 48 h, read-out: Activity
PC-3 = experiment: Cytotoxicity against human PC3 cells assessed as cell growth at 10^-4 M after 48 hrs by SRB assay; settings: PC-3, 48 h, read-out: Activity
KM12 [8] = experiment: Cytotoxicity against human KM12 cells assessed as cell growth at 10^-8 M after 48 hrs by SRB assay; settings: KM12, 48 h, read-out: Activity
MDA-MB-468 [9] = experiment: Cytotoxicity against human MDA-MB-468 cells assessed as cell growth at 10^-6 M after 48 hrs by SRB assay; settings: MDA-MB-468, 48 h, read-out: Activity
SF-268 = experiment: Cytotoxicity against human SF268 cells assessed as cell growth at 10^-6 M after 48 hrs by SRB assay; settings: SF-268, 48 h, read-out: Activity
MDA-MB-468 [10] = experiment: Cytotoxicity against human MDA-MB-468 cells assessed as cell growth at 10^-8 M after 48 hrs by SRB assay; settings: MDA-MB-468, 48 h, read-out: Activity
OVCAR-4 = experiment: Cytotoxicity against human OVCAR4 cells assessed as cell growth at 10^-6 M after 48 hrs by SRB assay; settings: OVCAR-4, 48 h, read-out: Activity
COLO = experiment: Growth inhibition of human COLO […] cells after 48 hrs by SRB assay
Outline: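 Same 48 h NCI-60 five-dose SRB protocol. Adherent lines were fixed with cold TCA at 10% final; suspension lines such as CCRF-CEM were fixed with 16% final TCA. Stain was 0.4% SRB in 1% acetic acid for 10 min, solubilized in 10 mM Tris base and read at 515 nm. GI50 came from log concentration–growth curves, solving [(Ti−Tz)/(C−Tz)]×100 = 50.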

HT-29 [11] = experiment: Cytotoxicity against human HT-29 cells assessed as cell growth at 10^-6 M after 48 hrs by SRB assay; settings: HT-29, 48 h, read-out: Activity; outline: as §1
NCI-H522 [12] = experiment: Cytotoxicity against human NCI-H522 cells assessed as cell growth at 10^-8 M after 48 hrs by SRB assay; settings: NCI-H522, 48 h, read-out: Activity
DU-145 = experiment: Cytotoxicity against human DU145 cells assessed as cell growth at 10^-5 M after 48 hrs by SRB assay; settings: DU-145, 48 h, read-out: Activity
Outline: (§2)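 NCI-60 screen: lines kept in RPMI 1640 with 5% FBS, seeded at 5000–40,000 cells/well by doubling time, preincubated 24 h at 37 °C in 5% CO2. Time-zero plates TCA-fixed at drug addition. DMSO stocks diluted in medium, 48 h exposure. Fixation in cold TCA (final 10% adherent, 16% suspension), 0.4% SRB stain, solubilised in 10 mM Tris base, A515. Percent growth computed against control and time-zero.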

OVCAR-3 = experiment: Cytotoxicity against human OVCAR3 cells assessed as cell growth at 10^-7 M after 48 hrs by SRB assay; settings: OVCAR-3, 48 h, read-out: Activity
CCRF-CEM = experiment: Cytotoxicity against human CCRF-CEM cells assessed as cell growth at 10^-8 M after 48 hrs by SRB assay; settings: read-out: Activity; outline: as §2
A549 = experiment: Cytotoxicity against human A549 cells assessed as cell growth at 10^-5 M after 48 hrs by SRB assay; settings: A549, 48 h, read-out: Activity; outline: as §2
NCI-H522 [13] = experiment: Cytotoxicity against human NCI-H522 cells assessed as cell growth at 10^-7 M after 48 hrs by SRB assay; settings: NCI-H522, 48 h, read-out: Activity
OVCAR-5 [14] = experiment: Growth inhibition of human OVCAR5 cells after 48 hrs by SRB assay; settings: OVCAR-5, 48 h
Outline: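 Adherent NCI-60 lines grown in RPMI 1640 with 5% FBS, seeded at 5000–40,000 cells/well, and preincubated 24 h at 37 °C, 5% CO2. Compound, stocked in DMSO, given either once at 10^-5 M or at five 10-fold dilutions for 48 h. Cells fixed with cold TCA (final 10%), stained with 0.4% SRB, and read at 515 nm. GI50 taken as 50% reduction in net protein increase versus time-zero and control plates.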

HT-29 [15] = experiment: Cytotoxicity against human HT-29 cells assessed as cell growth at 10^-8 M after 48 hrs by SRB assay; settings: HT-29, 48 h, read-out: Activity; outline: as §1
OVCAR-5 [16] = experiment: Cytotoxicity against human OVCAR5 cells assessed as cell growth at 10^-7 M after 48 hrs by SRB assay; settings: OVCAR-5, 48 h, read-out: Activity
SK-OV-3 [17] = experiment: Cytotoxicity against human SKOV3 cells assessed as cell growth at 10^-5 M after 48 hrs by SRB assay; settings: SK-OV-3, 48 h, read-out: Activity

Row | SMILES | growth at 100 µM (SK-OV-3 [1]) [%] | growth at 100 µM (NCI-H322M) [%] | growth at 0.01 µM (OVCAR-5 [2]) [%] | growth at 100 µM (HOP-92) [%] | growth at 100 µM (HT-29 [3]) [%] | growth at 1 µM (SK-OV-3 [4]) [%] | growth at 0.1 µM [5] [%] | GI50 (SR) [µM] | LC50 (SR) [µM] | TGI (SR) [µM] | growth at 100 µM (M14) [%] | growth at 0.01 µM [6] [%] | growth at 100 µM (MCF7) [%] | growth at 0.01 µM (HOP-62) [%] | growth at 100 µM (KM12 [7]) [%] | growth at 100 µM (PC-3) [%] | growth at 0.01 µM (KM12 [8]) [%] | growth at 1 µM (MDA-MB-468 [9]) [%] | growth at 1 µM (SF-268) [%] | growth at 0.01 µM (MDA-MB-468 [10]) [%] | other results
1 | COc1ccc(-c2nn3cc(-c4ccc(O)cc4O)nc3s2)cc1 | -50 | 11 | 92 | -21 | -20 | 85 | 99 | 2.17 | > 100 | 14 | -49 | 95 | -7 | 95 | 2 | 1 | 98 | 59 | 73 | 96 | growth at 1 µM (OVCAR-4): 68%; GI50 (COLO): 5.82 µM; LC50 (COLO): > 100 µM; TGI (COLO): 36.8 µM; growth at 1 µM (HT-29 [11]): 86%; growth at 0.01 µM (NCI-H522 [12]): 89%; growth at 10 µM (DU-145): 27%; growth at 0.1 µM (OVCAR-3): 98%; growth at 0.01 µM (CCRF-CEM): 98%; growth at 10 µM (A549): 2%; growth at 0.1 µM (NCI-H522 [13]): 84%; GI50 (OVCAR-5 [14]): 3.43 µM; LC50 (OVCAR-5 [14]): > 100 µM; TGI (OVCAR-5 [14]): > 100 µM; growth at 0.01 µM (HT-29 [15]): 98%; growth at 0.1 µM (OVCAR-5 [16]): 90%; growth at 10 µM (SK-OV-3 [17]): -67%
2 | COc1ccc(-c2nn3cc(-c4cccc(N)c4)nc3s2)cc1 | -68 | -3 | 103 | -52 | -48 | 87 | 96 | 3.27 | > 100 | > 100 | -54 | 90 | -47 | 97 | -48 | -22 | 98 | 68 | 88 | 94 | growth at 1 µM (OVCAR-4): 60%; GI50 (COLO): 7.08 µM; LC50 (COLO): 86 µM; TGI (COLO): 26.7 µM; growth at 1 µM (HT-29 [11]): 88%; growth at 0.01 µM (NCI-H522 [12]): 82%; growth at 10 µM (DU-145): 41%; growth at 0.1 µM (OVCAR-3): 98%; growth at 0.01 µM (CCRF-CEM): 96%; growth at 10 µM (A549): 36%; growth at 0.1 µM (NCI-H522 [13]): 83%; GI50 (OVCAR-5 [14]): 8.54 µM; LC50 (OVCAR-5 [14]): > 100 µM; TGI (OVCAR-5 [14]): 47.1 µM; growth at 0.01 µM (HT-29 [15]): 100%; growth at 0.1 µM (OVCAR-5 [16]): 103%; growth at 10 µM (SK-OV-3 [17]): 2%
